Laboratory results reported in ChEMBL document CHEMBL1139875, “Discovery of 4-aminobutyric acid derivatives possessing anticonvulsant and antinociceptive activities: a hybrid pharmacophore approach” (2007).
Active and inactive are the calls of the source. The rule behind the calls is not given here.

Legend:
[1] = system: Rattus norvegicus; test: Anti-cold allodynia effect in Sprague-Dawley rat SNL model assessed as duration of paw withdrawal 100 mg/kg, ip after 2.5 hrs; type: functional; conditions: route intraperitoneal
Method in brief: (§1)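 Left L5 spinal nerve ligation under pentobarbital (65 mg/kg i.p.). Allodynic rats dosed i.p. 100 mg/kg, vehicle 30% v/v PEG 400 in water. Acetone (100-200 µL) misted onto midplantar affected paw after 10 min acclimatization; paw withdrawal duration, mean of three samples at least 3 min apart; n = 4 rats.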

[2] = system: Mus musculus; test: Analgesic activity in Swiss Albino mouse assessed as inhibition of acetic acid-induced writhing responses at 100 mg/kg, ip; type: functional; conditions: route intraperitoneal
Method in brief: (§2)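 Mice in groups of six dosed i.p. at 100 mg/kg, controls receiving 30% v/v PEG 400 in water. Writhing induced by i.p. 0.1 mL of 3% v/v acetic acid 1 h after drug. Writhes (abdominal stretch with at least one hind limb extended) counted over 30 min; % inhibition calculated. Mean ± SEM, Student's t test.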

[3] = system: Rattus norvegicus; test: Effect on spontaneous pain in Sprague-Dawley rat SNL model assessed as duration of paw withdrawal at 100 mg/kg, ip after 2 hrs; type: functional; conditions: route intraperitoneal
Method in brief: (§3)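 Rats underwent left L5 spinal nerve ligation (Kim and Chung) under i.p. pentobarbital (65 mg/kg). Spontaneous pain is recorded for 5 min after 10 min acclimatization, as cumulative duration the ipsilateral paw is lifted, excluding locomotor lifts. Dosing is 100 mg/kg i.p. in 30% v/v PEG 400/water, with testing at 0.5–2.5 h. Four rats, mean ± SEM versus predrug, one-way ANOVA with Bonferroni.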

[4] = system: Rattus norvegicus; test: Anti-dynamic allodynia effect in Sprague-Dawley rat SNL model assessed as latency to paw withdrawal 100 mg/kg, ip after 0.5 hr; type: functional; conditions: route intraperitoneal
Method in brief: (§4)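 Left L5 spinal nerve ligation rats, tested preoperatively and 9 days postoperatively, then given 100 mg/kg i.p. (vehicle 30% v/v PEG 400 in water). After 10 min acclimatization, plantar surface of affected paw stroked mildly with a cotton-bud; paw lift response recorded. n = 4; retested 0.5-2.5 h post-dose.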

[5] = system: Rattus norvegicus; test: Anti-cold allodynia effect in Sprague-Dawley rat SNL model assessed as duration of paw withdrawal 100 mg/kg, ip after 2 hrs; type: functional; conditions: route intraperitoneal; method in brief: as §1
[6] = system: Rattus norvegicus; test: Antihyperalgesic effects in Sprague-Dawley rat CCI model assessed as duration of paw withdrawal at 100 mg/kg, ip after 1 hr; type: functional; conditions: route intraperitoneal
[7] = system: Mus musculus; test: Anticonvulsant activity in Swiss Albino mouse at 300 mg/kg, ip after 4 hrs by scPIC test; type: functional, organism-based; parameters: dose 300 mg/kg
Method in brief: (§5)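 Mice (Swiss, 20-25 g) given i.p. doses of 30, 100 and 300 mg/kg under ADD program protocols, three per group, examined at 0.5 and 4 h in MES, scPTZ, scSTY or scPIC seizure tests. Value is the minimum dose protecting half or more of the mice.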

[8] = system: Mus musculus; test: Anticonvulsant activity in Swiss Albino mouse at 300 mg/kg, ip after 0.5 hr by MES test; type: functional, organism-based; parameters: dose 300 mg/kg; method in brief: as §5
[9] = system: Mus musculus; test: Neurotoxicity in Swiss Albino mouse at 300 mg/kg, ip after 4 hrs by rotarod test; type: functional, organism-based; parameters: dose 300 mg/kg
Method in brief: (§6)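 Swiss mice (20-25 g) are trained on an accelerating rotorod (10 rpm, 3.2 cm rod), then injected i.p. at 30, 100 or 300 mg/kg, with three per group. Neurotoxicity means failure to keep equilibrium for at least 1 min in each of three trials, checked at 0.5 and 4 h. The value reported is the minimum dose affecting half or more of the mice.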

[10] = system: Rattus norvegicus; test: Effect on spontaneous pain in Sprague-Dawley rat SNL model assessed as duration of paw withdrawal at 100 mg/kg, ip after 1.5 hrs; type: functional; conditions: route intraperitoneal; method in brief: as §3
[11] = system: Mus musculus; test: Anticonvulsant activity in Swiss Albino mouse at 300 mg/kg, ip after 0.5 hr by scPTZ test; type: functional, organism-based; parameters: dose 300 mg/kg; method in brief: as §5
[12] = system: Mus musculus; test: Neurotoxicity in Swiss Albino mouse at 300 mg/kg, ip after 0.5 hr by rotarod test; type: functional, organism-based; parameters: dose 300 mg/kg; method in brief: as §6
[13] = system: Rattus norvegicus; test: Anti-dynamic allodynia effect in Sprague-Dawley rat SNL model assessed as latency to paw withdrawal 100 mg/kg, ip after 1 hr; type: functional; conditions: route intraperitoneal; method in brief: as §4
[14] = system: Rattus norvegicus; test: Effect on spontaneous pain in Sprague-Dawley rat SNL model assessed as duration of paw withdrawal at 100 mg/kg, ip after 0.5 hr; type: functional; conditions: route intraperitoneal; method in brief: as §3
[15] = system: Mus musculus; test: Anticonvulsant activity in Swiss Albino mouse at 300 mg/kg, ip after 0.5 hr by scPIC test; type: functional, organism-based; parameters: dose 300 mg/kg; method in brief: as §5
[16] = system: Mus musculus; test: Anticonvulsant activity in Swiss Albino mouse at 300 mg/kg, ip after 4 hrs by MES test; type: functional, organism-based; parameters: dose 300 mg/kg; method in brief: as §5
[17] = system: Mus musculus; test: Anticonvulsant activity in Swiss Albino mouse at 300 mg/kg, ip after 4 hrs by scSTY test; type: functional, organism-based; parameters: dose 300 mg/kg; method in brief: as §5
[18] = system: Rattus norvegicus; test: Anti-cold allodynia effect in Sprague-Dawley rat SNL model assessed as duration of paw withdrawal 100 mg/kg, ip after 0.5 hr; type: functional; conditions: route intraperitoneal; method in brief: as §1
[19] = system: Rattus norvegicus; test: Antihyperalgesic effects in Sprague-Dawley rat CCI model assessed as duration of paw withdrawal at 100 mg/kg, ip after 2.5 hrs; type: functional; conditions: route intraperitoneal
[20] = system: Rattus norvegicus; test: Anti-dynamic allodynia effect in Sprague-Dawley rat SNL model assessed as latency to paw withdrawal 100 mg/kg, ip after 1.5 hrs; type: functional; conditions: route intraperitoneal; method in brief: as §4
[21] = system: Rattus norvegicus; test: Anti-dynamic allodynia effect in Sprague-Dawley rat SNL model assessed as latency to paw withdrawal 100 mg/kg, ip after 2.5 hrs; type: functional; conditions: route intraperitoneal; method in brief: as §4
[22] = system: Rattus norvegicus; test: Antihyperalgesic effects in Sprague-Dawley rat CCI model assessed as duration of paw withdrawal at 100 mg/kg, ip after 1.5 hrs; type: functional; conditions: route intraperitoneal
[23] = organism: Rattus norvegicus; test: Anti-dynamic allodynic effect in Sprague-Dawley rat CCI model assessed as latency to paw withdrawal after 1 hr; type: functional
Method in brief: (§7)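 Rats with sciatic nerve chronic constriction injury (pentobarbital 65 mg/kg i.p. anaesthesia), baseline and day 9 testing, then drug per randomization table. After 10 min acclimatization, affected plantar surface stroked mildly with a cotton-bud; paw lift recorded. n = 4; retested 0.5-2.5 h post-dose.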

[24] = system: Rattus norvegicus; test: Antihyperalgesic effects in Sprague-Dawley rat CCI model assessed as duration of paw withdrawal at 100 mg/kg, ip after 0.5 hr; type: functional; conditions: route intraperitoneal
[25] = system: Rattus norvegicus; test: Effect on spontaneous pain in Sprague-Dawley rat SNL model assessed as duration of paw withdrawal at 100 mg/kg, ip after 2.5 hrs; type: functional; conditions: route intraperitoneal; method in brief: as §3
[26] = organism: Rattus norvegicus; test: Anti-dynamic allodynic effect in Sprague-Dawley rat CCI model assessed as latency to paw withdrawal after 1.5 hr; type: functional; method in brief: as §7
[27] = organism: Rattus norvegicus; test: Anti-dynamic allodynic effect in Sprague-Dawley rat CCI model assessed as latency to paw withdrawal after 2 hr; type: functional; method in brief: as §7
[28] = organism: Rattus norvegicus; test: Anti-dynamic allodynic effect in Sprague-Dawley rat CCI model assessed as latency to paw withdrawal after 2.5 hr; type: functional; method in brief: as §7
[29] = system: Mus musculus; test: Anticonvulsant activity in Swiss Albino mouse at 300 mg/kg, ip after 0.5 hr by scSTY test; type: functional, organism-based; parameters: dose 300 mg/kg; method in brief: as §5
[30] = system: Rattus norvegicus; test: Anti-cold allodynia effect in Sprague-Dawley rat SNL model assessed as duration of paw withdrawal 100 mg/kg, ip after 1.5 hrs; type: functional; conditions: route intraperitoneal; method in brief: as §1
[31] = organism: Rattus norvegicus; test: Anti-dynamic allodynic effect in Sprague-Dawley rat CCI model assessed as latency to paw withdrawal after 0.5 hr; type: functional; method in brief: as §7
[32] = system: Mus musculus; test: Analgesic activity in Swiss Albino mouse assessed as number of acetic acid-induced writhing per 30 min after 100 mg/kg, ip; type: functional; conditions: route intraperitoneal; method in brief: as §2
[33] = system: Rattus norvegicus; test: Anti-cold allodynia effect in Sprague-Dawley rat SNL model assessed as duration of paw withdrawal 100 mg/kg, ip after 1 hrs; type: functional; conditions: route intraperitoneal; method in brief: as §1
[34] = system: Rattus norvegicus; test: Anti-dynamic allodynia effect in Sprague-Dawley rat SNL model assessed as latency to paw withdrawal 100 mg/kg, ip after 2 hrs; type: functional; conditions: route intraperitoneal; method in brief: as §4
[35] = system: Rattus norvegicus; test: Antihyperalgesic effects in Sprague-Dawley rat CCI model assessed as duration of paw withdrawal at 100 mg/kg, ip after 2 hrs; type: functional; conditions: route intraperitoneal
[36] = system: Rattus norvegicus; test: Effect on spontaneous pain in Sprague-Dawley rat SNL model assessed as duration of paw withdrawal at 100 mg/kg, ip after 1 hr; type: functional; conditions: route intraperitoneal; method in brief: as §3

SMILES: O=C(O)CCCNC(=O)N/N=C(\c1ccccc1)c1ccc(Br)cc1
- Activity [1]: 10.2 s
- inhibition in vivo at 100 mg/kg [2]: 89%
- Activity [3]: 10.1 s
- Activity [4]: 9.8 s
- Activity [5]: 10.8 s
- Activity [6]: 8.5 s
- Activity [7]: inactive
- Activity [8]: Active
- Activity [9]: inactive
- Activity [10]: 23.1 s
- Activity [11]: inactive
- Activity [12]: inactive
- Activity [13]: 10.6 s
- Activity [14]: 25.1 s
- Activity [15]: inactive
- Activity [16]: inactive
- Activity [17]: Active
- Activity [18]: 19.1 s
- Activity [19]: 5.6 s
- Activity [20]: 10.8 s
- Activity [21]: 10.23 s
- Activity [22]: 5.1 s
- Activity [23]: 10.3 s
- Activity [24]: 20.5 s
- Activity [25]: 8.7 s
- Activity [26]: 10.6 s
- Activity [27]: 10.9 s
- Activity [28]: 11.3 s
- Activity [29]: Active
- Activity [30]: 11.8 s
- Activity [31]: 11.4 s
- Activity [32]: 21
- Activity [33]: 23.8 s
- Activity [34]: 10.3 s
- Activity [35]: 7.3 s
- Activity [36]: 28.5 s
